Activity calls are given as the source filed them. The calls are words filed in the database; no cut-off is given here.
Legend:
[1] = target: T1, Sodium-dependent dopamine transporter (Homo sapiens, UniProt Q01959); conditions: HEK293, at 0.1 µM
[2] = target: T2, Sodium-dependent noradrenaline transporter (Homo sapiens, UniProt P23975); conditions: HEK293, at 0.1 µM
[3] = target: T3, Sodium-dependent serotonin transporter (Homo sapiens, UniProt P31645); conditions: HEK293, at 0.1 µM
Target sequence in this assay (P31645 whole entry, looked up): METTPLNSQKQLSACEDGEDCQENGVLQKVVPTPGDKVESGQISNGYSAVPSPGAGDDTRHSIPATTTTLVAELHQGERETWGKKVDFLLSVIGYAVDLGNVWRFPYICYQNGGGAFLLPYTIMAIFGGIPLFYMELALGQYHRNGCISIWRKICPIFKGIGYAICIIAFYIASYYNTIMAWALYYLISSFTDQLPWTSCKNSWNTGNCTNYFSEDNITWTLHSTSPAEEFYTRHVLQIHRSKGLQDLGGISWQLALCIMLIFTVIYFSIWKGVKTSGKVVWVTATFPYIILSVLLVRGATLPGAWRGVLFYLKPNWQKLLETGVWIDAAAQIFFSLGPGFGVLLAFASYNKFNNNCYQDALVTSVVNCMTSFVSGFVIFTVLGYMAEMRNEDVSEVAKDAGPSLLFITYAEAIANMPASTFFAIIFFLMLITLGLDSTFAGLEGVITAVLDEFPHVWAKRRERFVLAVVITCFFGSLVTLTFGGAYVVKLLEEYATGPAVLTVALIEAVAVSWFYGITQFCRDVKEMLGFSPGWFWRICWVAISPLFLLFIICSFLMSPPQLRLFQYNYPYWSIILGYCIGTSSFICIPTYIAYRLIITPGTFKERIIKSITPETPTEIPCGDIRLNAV

Mus musculus [4] = assay: Antidepressant activity in ICR mouse assessed as reduction in immobility time at 10 mg/kg, iv after 0.5 hrs by forced swimming test; type: functional, organism-based; set-up: dose 10 mg/kg
Summary of the method: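 ICR mice; forced swimming test following Porsolt's method. Intravenous dosing 0.5 h before the test at 2.5, 5.0 and 10.0 mg/kg. Read-out was immobility time, compared with vehicle-treated mice.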

[5] = target: T2, Sodium-dependent noradrenaline transporter; type: cell-based, HEK293
[6] = target: T3, Sodium-dependent serotonin transporter; type: cell-based, HEK293
Target sequence in this assay (P31645 whole entry): as the sequence (P31645 whole entry, looked up) above

Liver microsomes = assay: Stability in human liver microsomes assessed as compound remaining at 1 uM after 0.5 hrs by BD Gentest assay; type: ADME, Microsome
Rattus norvegicus [7] = assay: Oral bioavailability in Sprague-Dawley rat at 2 mg/kg; type: ADME, organism-based; conditions: in vivo
[8] = Mean residence time ( 0 to t ) in Sprague-Dawley rat at 1 mg/kg, iv; type: ADME, organism-based; set-up: dose 1 mg/kg, route intravenous; conditions: in vivo
Rattus norvegicus [9] = assay: Apparent volume of distribution during terminal phase in Sprague-Dawley rat at 1 mg/kg, iv; type: ADME, organism-based; set-up: dose 1 mg/kg, route intravenous; conditions: in vivo
[10] = Mean residence time ( 0 to t ) in Sprague-Dawley rat at 2 mg/kg, po; type: ADME, organism-based; set-up: dose 2 mg/kg, route oral; conditions: in vivo
[11] = Apparent volume of distribution during terminal phase in Sprague-Dawley rat at 2 mg/kg, po; type: ADME, organism-based; set-up: dose 2 mg/kg, route oral; conditions: in vivo, read-out: Vz/F
[12] = Apparent oral clearance in Sprague-Dawley rat at 1 mg/kg, iv; type: ADME, organism-based; set-up: dose 1 mg/kg; conditions: in vivo
[13] = Apparent oral clearance in Sprague-Dawley rat at 2 mg/kg, po; type: ADME, organism-based; set-up: dose 2 mg/kg, route oral; conditions: in vivo
Rattus norvegicus [14] = assay: AUC (infinity) in Sprague-Dawley rat at 2 mg/kg, po; type: ADME, organism-based, Plasma; set-up: time infinity, dose 2 mg/kg, route oral; conditions: in vivo
Rattus norvegicus [15] = assay: AUC (infinity) in Sprague-Dawley rat at 1 mg/kg, iv; type: ADME, organism-based, Plasma; set-up: time infinity, dose 1 mg/kg, route intravenous; conditions: in vivo
[16] = AUC (all) in Sprague-Dawley rat at 1 mg/kg, iv; type: ADME, organism-based; set-up: dose 1 mg/kg, route intravenous; conditions: plasma
[17] = AUC (all) in Sprague-Dawley rat at 2 mg/kg, po; type: ADME, organism-based; set-up: dose 2 mg/kg, route oral; conditions: plasma
[18] = Terminal half life in Sprague-Dawley rat at 1 mg/kg, iv; type: ADME, organism-based; set-up: dose 1 mg/kg, route intravenous; conditions: in vivo, read-out: beta t1/2 (converted)
[19] = Terminal half life in Sprague-Dawley rat at 2 mg/kg, po; type: ADME, organism-based; set-up: dose 2 mg/kg, route oral; conditions: in vivo, read-out: beta t1/2 (converted)
[20] = Cmax in Sprague-Dawley rat at 1 mg/kg, iv; type: ADME, organism-based; set-up: dose 1 mg/kg, route intravenous; conditions: in vivo
[21] = Tmax in Sprague-Dawley rat at 2 mg/kg, po; type: ADME, organism-based; set-up: dose 2 mg/kg, route oral; conditions: in vivo
[22] = Cmax in Sprague-Dawley rat at 2 mg/kg, po; type: ADME, organism-based; set-up: dose 2 mg/kg, route oral; conditions: in vivo
[23] = Ratio of drug level from brain to plasma in ICR mouse at 10 mg/kg, ip from 30 mins to 3 hrs by LC-MS/MS analysis; type: ADME, organism-based; set-up: dose 10 mg/kg, route intraperitoneal; conditions: read-out: BPR
[24] = target: Voltage-gated inwardly rectifying potassium channel KCNH2 (Homo sapiens, UniProt Q12809); assay: Inhibition of human ERG expressed in CHOK1 cells by patch clamp technique; type: cell-based, CHO-K1
Chain of Voltage-gated inwardly rectifying potassium channel KCNH2 (Q12809 whole entry): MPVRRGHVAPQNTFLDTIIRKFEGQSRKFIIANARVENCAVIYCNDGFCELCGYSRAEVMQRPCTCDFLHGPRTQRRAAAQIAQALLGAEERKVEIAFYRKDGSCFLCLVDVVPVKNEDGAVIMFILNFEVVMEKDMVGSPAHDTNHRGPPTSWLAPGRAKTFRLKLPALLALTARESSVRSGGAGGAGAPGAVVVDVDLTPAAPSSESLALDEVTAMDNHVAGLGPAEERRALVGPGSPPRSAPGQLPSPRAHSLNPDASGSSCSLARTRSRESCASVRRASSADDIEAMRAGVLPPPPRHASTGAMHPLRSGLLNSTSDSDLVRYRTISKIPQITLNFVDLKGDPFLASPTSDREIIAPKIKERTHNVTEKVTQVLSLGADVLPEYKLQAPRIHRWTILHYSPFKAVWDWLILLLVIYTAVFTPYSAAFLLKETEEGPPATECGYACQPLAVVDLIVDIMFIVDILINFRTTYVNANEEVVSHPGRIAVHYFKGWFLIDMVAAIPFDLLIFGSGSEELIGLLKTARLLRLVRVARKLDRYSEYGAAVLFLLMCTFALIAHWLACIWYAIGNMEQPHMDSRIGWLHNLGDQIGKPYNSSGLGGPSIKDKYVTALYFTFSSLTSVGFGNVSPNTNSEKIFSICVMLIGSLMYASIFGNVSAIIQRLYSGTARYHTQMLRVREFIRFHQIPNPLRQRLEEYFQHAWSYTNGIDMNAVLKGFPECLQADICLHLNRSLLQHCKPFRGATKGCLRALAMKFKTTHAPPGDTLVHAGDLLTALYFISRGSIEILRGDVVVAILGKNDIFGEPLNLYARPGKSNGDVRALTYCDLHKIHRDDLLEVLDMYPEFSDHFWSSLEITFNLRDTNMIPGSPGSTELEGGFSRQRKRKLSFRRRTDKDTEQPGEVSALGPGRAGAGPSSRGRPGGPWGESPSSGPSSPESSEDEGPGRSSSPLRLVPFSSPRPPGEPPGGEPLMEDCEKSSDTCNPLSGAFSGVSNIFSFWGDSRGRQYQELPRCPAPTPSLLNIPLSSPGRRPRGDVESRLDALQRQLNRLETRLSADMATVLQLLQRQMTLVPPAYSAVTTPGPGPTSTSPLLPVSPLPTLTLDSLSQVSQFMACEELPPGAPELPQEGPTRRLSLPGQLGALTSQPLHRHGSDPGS

[25] = target: T1, Sodium-dependent dopamine transporter; type: cell-based, HEK293
CYP3A4 = CYP3A4 (Homo sapiens, UniProt P08684); assay: Inhibition of human recombinant CYP3A4 at 10 uM after 5 mins by fluorescence assay
Chain of CYP3A4 (P08684 whole entry): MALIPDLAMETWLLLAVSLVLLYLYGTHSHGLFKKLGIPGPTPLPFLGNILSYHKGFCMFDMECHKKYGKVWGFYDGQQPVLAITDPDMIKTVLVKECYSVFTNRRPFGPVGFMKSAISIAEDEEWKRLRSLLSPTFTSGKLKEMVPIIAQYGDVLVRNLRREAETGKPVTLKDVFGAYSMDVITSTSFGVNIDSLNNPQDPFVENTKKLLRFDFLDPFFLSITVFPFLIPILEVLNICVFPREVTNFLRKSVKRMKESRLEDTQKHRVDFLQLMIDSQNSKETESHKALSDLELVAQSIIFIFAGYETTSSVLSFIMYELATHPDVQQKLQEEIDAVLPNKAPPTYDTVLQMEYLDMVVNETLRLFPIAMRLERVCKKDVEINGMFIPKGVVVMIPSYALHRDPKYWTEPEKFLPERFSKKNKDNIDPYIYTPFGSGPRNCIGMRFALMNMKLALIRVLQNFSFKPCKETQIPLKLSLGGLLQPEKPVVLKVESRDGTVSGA
Summary of the method: (§1)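 Single-point screen at 10 μM against human CYP2D6 or CYP3A4, using a VIVID CYP enzyme kit. Results were expressed as percentage inhibition.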

CYP2D6 = CYP2D6 (Homo sapiens, UniProt P10635); assay: Inhibition of human recombinant CYP2D6 at 10 uM after 5 mins by fluorescence assay
Chain of CYP2D6 (P10635 whole entry): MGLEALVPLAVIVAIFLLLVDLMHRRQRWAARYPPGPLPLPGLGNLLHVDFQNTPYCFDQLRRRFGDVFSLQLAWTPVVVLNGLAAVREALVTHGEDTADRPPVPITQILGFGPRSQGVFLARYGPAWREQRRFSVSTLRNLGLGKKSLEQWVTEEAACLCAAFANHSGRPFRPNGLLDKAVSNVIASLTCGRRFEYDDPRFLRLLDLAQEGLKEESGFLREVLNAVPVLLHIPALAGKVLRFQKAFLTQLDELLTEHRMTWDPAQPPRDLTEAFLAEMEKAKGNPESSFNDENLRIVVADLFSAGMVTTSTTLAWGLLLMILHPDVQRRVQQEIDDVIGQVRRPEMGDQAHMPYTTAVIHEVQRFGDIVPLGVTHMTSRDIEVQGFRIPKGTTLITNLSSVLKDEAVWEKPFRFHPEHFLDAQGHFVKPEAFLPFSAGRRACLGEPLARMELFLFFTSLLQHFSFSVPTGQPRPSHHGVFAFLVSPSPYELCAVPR
Summary of the method: as §1

Mus musculus [26] = assay: Antidepressant activity in po dosed ICR mouse assessed as reduction in immobility time dosed 0.5 hrs before forced swimming test; type: functional, organism-based
Summary of the method: (§2)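 ICR mice were tested in the Porsolt forced swimming test with a 30 min pretreatment. Doses were 2.5, 5.0 and 10.0 mg/kg IV or 10, 20 and 40 mg/kg PO. Read-out was immobility time, compared with vehicle. Venlafaxine was the positive control.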

Mus musculus [27] = assay: Antidepressant activity in iv dosed ICR mouse assessed as reduction in immobility time dosed 0.5 hrs before forced swimming test; type: functional, organism-based
Summary of the method: as §2

T1 sequence (Q01959 whole entry): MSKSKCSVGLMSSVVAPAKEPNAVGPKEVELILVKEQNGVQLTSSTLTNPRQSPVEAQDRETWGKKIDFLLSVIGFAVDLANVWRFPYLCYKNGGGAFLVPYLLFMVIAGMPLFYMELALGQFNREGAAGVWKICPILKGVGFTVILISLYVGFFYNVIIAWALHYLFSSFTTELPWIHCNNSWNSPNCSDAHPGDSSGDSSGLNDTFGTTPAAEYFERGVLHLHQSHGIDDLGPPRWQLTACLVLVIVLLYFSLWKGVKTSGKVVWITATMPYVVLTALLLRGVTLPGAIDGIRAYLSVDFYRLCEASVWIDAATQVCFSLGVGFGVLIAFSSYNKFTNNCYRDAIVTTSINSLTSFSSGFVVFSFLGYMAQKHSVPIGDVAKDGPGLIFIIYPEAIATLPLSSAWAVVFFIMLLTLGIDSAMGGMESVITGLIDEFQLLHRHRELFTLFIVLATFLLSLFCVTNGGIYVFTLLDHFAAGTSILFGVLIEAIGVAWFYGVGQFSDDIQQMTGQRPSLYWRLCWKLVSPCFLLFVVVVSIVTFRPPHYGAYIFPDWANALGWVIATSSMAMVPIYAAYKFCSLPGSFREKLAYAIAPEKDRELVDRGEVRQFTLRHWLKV
T2 sequence (P23975 whole entry): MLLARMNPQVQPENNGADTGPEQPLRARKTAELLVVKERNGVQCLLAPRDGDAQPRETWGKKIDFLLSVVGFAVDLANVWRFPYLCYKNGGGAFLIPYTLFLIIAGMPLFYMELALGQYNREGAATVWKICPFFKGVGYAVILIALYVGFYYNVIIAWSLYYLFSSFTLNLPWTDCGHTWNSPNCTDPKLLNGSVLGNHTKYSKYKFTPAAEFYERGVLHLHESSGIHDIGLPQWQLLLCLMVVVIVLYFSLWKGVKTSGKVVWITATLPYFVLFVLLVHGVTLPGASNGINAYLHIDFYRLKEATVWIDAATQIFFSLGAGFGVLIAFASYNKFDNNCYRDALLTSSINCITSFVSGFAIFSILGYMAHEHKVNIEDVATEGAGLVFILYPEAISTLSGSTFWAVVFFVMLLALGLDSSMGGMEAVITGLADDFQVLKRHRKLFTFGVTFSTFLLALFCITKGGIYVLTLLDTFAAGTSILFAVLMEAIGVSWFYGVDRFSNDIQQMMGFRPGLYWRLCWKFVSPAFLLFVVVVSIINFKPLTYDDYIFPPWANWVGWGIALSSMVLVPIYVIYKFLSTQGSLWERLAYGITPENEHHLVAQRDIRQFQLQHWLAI

Structure (SMILES): Clc1ccc(C(OCc2ccccc2)C2CNC2)cc1Cl (centres undefined)
- inhibition [1]: 12%
- inhibition [2]: 30%
- inhibition [3]: 12%

Structure (SMILES): OC(c1ccccc1)C1CNC1 (centres undefined)
- inhibition [1]: 3.9%
- inhibition [2]: 0.2%
- inhibition [3]: 1.7%

Structure (SMILES): COC(c1ccc(Cl)cc1)C1CNC1 (centres undefined)
- inhibition [1]: 2.6%
- inhibition [2]: 7.7%
- inhibition [3]: 3.9%

Structure (SMILES): COc1ccc(C(CN(C)C)C2(O)CCCCC2)cc1 (centres undefined)
- Activity (Mus musculus [4]): Active

Structure (SMILES): CCCOC(c1ccc2ccccc2c1)C1CNC1.Cl (centres undefined)
- IC50 [5]: 12 nM
- IC50 [6]: 6.8 nM
- Stability (Liver microsomes): Stable
- F (Rattus norvegicus [7]): 5.7%
- MRT last [8]: 0.9 h
- Vz/F (Rattus norvegicus [9]): 4.8 L/kg
- MRT last [10]: 2.2 h
- Vd/F [11]: 249 L/kg
- CL/F [12]: 78.3 mL/min/kg
- CL/F [13]: 775 mL/min/kg
- AUC (Rattus norvegicus [14]): 49.4 ng·h/mL
- AUC (Rattus norvegicus [15]): 214.6 ng·h/mL
- AUC [16]: 211 ng·h/mL
- AUC [17]: 23.9 ng·h/mL
- half-life [18]: 0.7 h
- half-life [19]: 4.8 h
- Cmax [20]: 198 ng/mL
- Tmax [21]: 1 h
- Cmax [22]: 7.3 ng/mL
- Kp [23]: 0.86
- IC50 [24]: 980 nM
- IC50 [25]: 72 nM
- inhibition [1]: 48%
- inhibition [2]: 87%
- inhibition [3]: 77%

Structure (SMILES): CCCOC(c1ccc(Cl)c(Cl)c1)C1CNC1 (centres undefined)
- IC50 [5]: 10 nM
- IC50 [6]: 44 nM
- IC50 [25]: 32 nM
- inhibition [1]: 74%
- inhibition [2]: 87%
- inhibition [3]: 39%

Structure (SMILES): c1ccc(OC(c2ccccc2)C2CNC2)cc1 (centres undefined)
- inhibition [1]: 9.3%
- inhibition [2]: 18%
- inhibition [3]: 25%

Structure (SMILES): CNCCC(Oc1ccccc1OC)c1ccccc1 (centres undefined)
- inhibition [1]: 9.8%
- inhibition [3]: 9.9%

Structure (SMILES): OC(c1ccc(Cl)cc1)C1CNC1 (centres undefined)
- inhibition [1]: 2.1%
- inhibition [2]: 3.5%
- inhibition [3]: 2%

Structure (SMILES): CCOC(c1ccc(Cl)c(Cl)c1)C1CNC1 (centres undefined)
- inhibition [1]: 30%
- inhibition [2]: 49%
- inhibition [3]: 28%

Structure (SMILES): Clc1ccc(C(Oc2ccccc2)C2CNC2)cc1 (centres undefined)
- inhibition [1]: 36%
- inhibition [2]: 68%
- inhibition [3]: 22%

Structure (SMILES): COC(c1ccccc1)C1CNC1 (centres undefined)
- inhibition [1]: 2.2%
- inhibition [2]: 1.5%
- inhibition [3]: 3.3%

Structure (SMILES): Clc1ccc(OC(c2ccc3ccccc3c2)C2CNC2)cc1Cl (centres undefined)
- IC50 [5]: 16 nM
- IC50 [6]: 35 nM
- inhibition at 5 min, 10 µM (CYP3A4): 41%
- inhibition at 5 min, 10 µM (CYP2D6): 25%
- IC50 [25]: 54 nM
- inhibition [1]: 68%
- inhibition [2]: 79%
- inhibition [3]: 28%

Structure (SMILES): Fc1cc(C(Oc2ccccc2)C2CNC2)ccc1Cl (centres undefined)
- IC50 [5]: 21 nM
- IC50 [6]: 142 nM
- IC50 [25]: 148 nM
- inhibition [1]: 30%
- inhibition [2]: 76%
- inhibition [3]: 49%

Structure (SMILES): Clc1ccc(C(OCc2ccccc2)C2CNC2)cc1 (centres undefined)
- inhibition [1]: 5.7%
- inhibition [2]: 16%
- inhibition [3]: 12%

Structure (SMILES): CCOC(c1ccccc1)C1CNC1 (centres undefined)
- inhibition [1]: 3%
- inhibition [2]: 4.5%
- inhibition [3]: 4%

Structure (SMILES): Fc1ccc(C(OCCN2CCN(CCCc3ccccc3)CC2)c2ccc(F)cc2)cc1
- inhibition [2]: -5.9%
- inhibition [3]: 1.9%

Structure (SMILES): Cl.c1ccc(OC(c2ccc3ccccc3c2)C2CNC2)cc1 (centres undefined)
- IC50 [5]: 3.1 nM
- IC50 [6]: 8.3 nM
- Stability (Liver microsomes): Stable
- Activity (Mus musculus [26]): Dose-dependent effect
- Activity (Mus musculus [4]): Active
- Activity (Mus musculus [27]): Dose-dependent effect
- F (Rattus norvegicus [7]): 5.8%
- MRT last [8]: 1.73 h
- Vz/F (Rattus norvegicus [9]): 13.1 L/kg
- MRT last [10]: 2 h
- Vd/F [11]: 241 L/kg
- CL/F [12]: 107 mL/min/kg
- CL/F [13]: 812 mL/min/kg
- AUC (Rattus norvegicus [14]): 41.7 ng·h/mL
- AUC (Rattus norvegicus [15]): 159.7 ng·h/mL
- AUC [16]: 153 ng·h/mL
- AUC [17]: 17.9 ng·h/mL
- half-life [18]: 1.4 h
- half-life [19]: 3.3 h
- Cmax [20]: 112 ng/mL
- Tmax [21]: 1.3 h
- Cmax [22]: 5.6 ng/mL
- Kp [23]: 2.7
- inhibition at 5 min, 10 µM (CYP3A4): 12%
- inhibition at 5 min, 10 µM (CYP2D6): 16%
- IC50 [25]: 35 nM
- inhibition [1]: 64%
- inhibition [2]: 90%
- inhibition [3]: 64%

Structure (SMILES): COC(c1ccc(Cl)c(Cl)c1)C1CNC1 (centres undefined)
- inhibition [1]: 22%
- inhibition [2]: 47%
- inhibition [3]: 16%

Structure (SMILES): c1ccc(COC(c2ccccc2)C2CNC2)cc1 (centres undefined)
- inhibition [1]: 2%
- inhibition [2]: 9.4%
- inhibition [3]: 12%

Structure (SMILES): Fc1cc(C(Oc2ccccc2F)C2CNC2)ccc1Cl (centres undefined)
- inhibition [1]: 29%
- inhibition [2]: 81%
- inhibition [3]: 41%

Structure (SMILES): Clc1ccc(C(Oc2ccccc2)C2CNC2)cc1Cl (centres undefined)
- inhibition [1]: 58%
- inhibition [2]: 89%
- inhibition [3]: 16%

Structure (SMILES): CCOC(c1ccc(Cl)cc1)C1CNC1 (centres undefined)
- inhibition [1]: 7.3%
- inhibition [2]: 10%
- inhibition [3]: 4.6%
